Measurements taken from ChEMBL document CHEMBL1165946, “Development of antiproliferative phenylmaleimides that activate the unfolded protein response” (Bioorg Med Chem, 2010).
Calls of active or inactive are those of the source. The calls are words filed in the database; no cut-off is given here.

What was measured:
[1] = Cytotoxicity against human Hep3B cells after 48 hrs by alamar blue assay; format: functional, cell-based, Hep 3B2
Method in brief: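 HEP3B cells in EMEM with 10% heat-inactivated FBS, 2 mmol/L L-glutamine, penicillin/streptomycin, 37 °C, 5% CO2, used in exponential growth. Exposed 48 h to 1.6–50 µM of each analog. Alamar blue then added for a further 6 h at 37 °C and fluorescence read. Growth given as % treated/control; IC50 is the concentration giving 50% reduction of cell number versus untreated controls.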

[2] = Upregulation of unfolded protein response-related DDIT3 gene expression in human Hep3B cells at 10 uM after 1 hr by RT-PCR analysis relative to control; format: functional, cell-based; details: Hep 3B2
Method in brief: (§1)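 HEP3B cells treated 1 h with 10 µM analogue, compared with untreated cells. Gene expression measured by real-time PCR with SYBR chemistry and gene-specific primer pairs, triplicate wells, GAPDH as endogenous control. Analysed by the comparative Ct method and expressed as fold induction over untreated control (n = 3, SD). Significance set at p <0.05.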

[3] = Upregulation of unfolded protein response-related ATF4 gene expression in human Hep3B cells at 10 uM after 1 hr by RT-PCR analysis relative to control; format: functional, cell-based; details: Hep 3B2; method in brief: as §1
[4] = biological target: T1, Eukaryotic translation initiation factor 2-alpha kinase 3 (Homo sapiens) (UniProt Q9NZJ5); assay: Induction of PERK-mediated phosphorylation of eIF2alpha in human Hep3B cells at 2 to 10 uM after 1 to 6 hrs by Western blot analysis; format: cell-based; details: Hep 3B2
T1 sequence (whole entry): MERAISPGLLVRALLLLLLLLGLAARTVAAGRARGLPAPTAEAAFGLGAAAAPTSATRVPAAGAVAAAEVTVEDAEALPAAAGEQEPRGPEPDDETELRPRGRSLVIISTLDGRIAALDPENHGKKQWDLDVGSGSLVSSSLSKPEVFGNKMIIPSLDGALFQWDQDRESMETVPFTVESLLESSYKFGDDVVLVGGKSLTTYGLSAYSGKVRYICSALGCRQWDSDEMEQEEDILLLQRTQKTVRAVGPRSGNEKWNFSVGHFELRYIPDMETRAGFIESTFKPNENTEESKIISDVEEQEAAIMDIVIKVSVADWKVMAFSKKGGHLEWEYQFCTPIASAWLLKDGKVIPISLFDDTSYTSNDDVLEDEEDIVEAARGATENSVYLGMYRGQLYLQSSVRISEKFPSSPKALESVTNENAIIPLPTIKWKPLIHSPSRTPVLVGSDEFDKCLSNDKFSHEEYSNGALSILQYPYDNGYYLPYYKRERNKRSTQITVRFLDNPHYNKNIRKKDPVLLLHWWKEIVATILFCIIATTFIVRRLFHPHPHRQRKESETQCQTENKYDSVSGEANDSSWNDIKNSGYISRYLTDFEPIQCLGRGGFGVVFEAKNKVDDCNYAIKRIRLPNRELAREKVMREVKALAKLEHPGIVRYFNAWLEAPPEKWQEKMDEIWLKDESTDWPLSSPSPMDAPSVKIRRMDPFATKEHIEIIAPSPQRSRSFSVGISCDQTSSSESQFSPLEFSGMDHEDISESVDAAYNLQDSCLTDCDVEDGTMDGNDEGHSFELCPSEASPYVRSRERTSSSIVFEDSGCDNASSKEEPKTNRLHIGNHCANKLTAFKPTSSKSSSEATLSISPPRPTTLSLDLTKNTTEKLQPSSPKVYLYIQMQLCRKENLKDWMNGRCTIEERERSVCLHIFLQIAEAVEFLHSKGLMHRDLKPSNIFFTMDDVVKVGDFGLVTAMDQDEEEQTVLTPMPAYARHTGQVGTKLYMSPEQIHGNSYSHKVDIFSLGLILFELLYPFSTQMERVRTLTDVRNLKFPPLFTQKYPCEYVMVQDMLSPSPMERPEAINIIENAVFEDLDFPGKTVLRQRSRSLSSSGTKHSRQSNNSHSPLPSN

[5] = Upregulation of unfolded protein response-related HSPA1A gene expression in human Hep3B cells at 10 uM after 1 hr by RT-PCR analysis relative to control; format: functional, cell-based; details: Hep 3B2; method in brief: as §1
[6] = Upregulation of unfolded protein response-related GADD34 gene expression in human Hep3B cells at 10 uM after 1 hr by RT-PCR analysis; format: functional, cell-based; details: Hep 3B2; method in brief: as §1
[7] = Upregulation of unfolded protein response-related TRIB3 gene expression in human Hep3B cells at 10 uM after 1 hr by RT-PCR analysis; format: functional, cell-based; details: Hep 3B2; method in brief: as §1
Hep 3B2 [8] = assay: Effect on stress-inducible CDKN1A gene expression in human Hep3B cells at 1 to 50 uM after 1 hr by RT-PCR analysis; format: functional, cell-based
Hep 3B2 [9] = assay: Effect on stress-inducible […] gene expression in human Hep3B cells at 1 to 50 uM after 1 hr by RT-PCR analysis; format: functional, cell-based
Hep 3B2 [10] = assay: Effect on stress-inducible CHEK1 gene expression in human Hep3B cells at 1 to 50 uM after 1 hr by RT-PCR analysis; format: functional, cell-based
Hep 3B2 [11] = assay: Effect on stress-inducible BRCA1 gene expression in human Hep3B cells at 1 to 50 uM after 1 hr by RT-PCR analysis; format: functional, cell-based
Hep 3B2 [12] = assay: Effect on stress-inducible MDM2 gene expression in human Hep3B cells at 1 to 50 uM after 1 hr by RT-PCR analysis; format: functional, cell-based
Hep 3B2 [13] = assay: Effect on stress-inducible GADD45B gene expression in human Hep3B cells at 1 to 50 uM after 1 hr by RT-PCR analysis; format: functional, cell-based
[14] = biological target: T1, Eukaryotic translation initiation factor 2-alpha kinase 3 (Homo sapiens); assay: Induction of PERK-mediated phosphorylation of eIF2alpha in human Hep3B cells at 50 uM after 1 hr by Western blot analysis; format: cell-based; details: Hep 3B2

Row | SMILES | IC50 [1] | other results
1 | O=C1C(SCCO)=C(SCCO)C(=O)N1c1ccccc1F | 9 µM | –
2 | N#Cc1ccc(N2C(=O)C(SCCO)=C(SCCO)C2=O)cc1 | 9 µM | –
3 | COc1cc(OC)cc(N2C(=O)C(SCCO)=C(SCCO)C2=O)c1 | 9 µM | –
4 | Cc1cc(Cl)ccc1N1C(=O)C(SCCO)=C(SCCO)C1=O | 8 µM | –
5 | O=C1C(SCCO)=C(SCCO)C(=O)N1Cc1ccccc1 | 5 µM | –
6 | COc1ccc(N2C(=O)C(SCCO)=C(SCCO)C2=O)cc1 | 6 µM | –
7 | CC(=O)Nc1ccc(N2C(=O)C(SCCO)=C(SCCO)C2=O)cc1 | > 100 µM | fold change (FC) [2]: 2; fold change (FC) [3]: 2; Activity [4]: inactive
8 | CC(=O)c1ccc(N2C(=O)C(SCCO)=C(SCCO)C2=O)cc1 | 10 µM | –
9 | O=C1C(SCCO)=C(SCCO)C(=O)N1c1ccc(Cl)cc1 | 7 µM | –
10 | CCOc1ccc(N2C(=O)C(SCCO)=C(SCCO)C2=O)cc1 | 6 µM | –
11 | O=C1C(SCCO)=C(SCCO)C(=O)N1Cc1cccc(Cl)c1 | 2.5 µM | –
12 | O=C1C(SCCO)=C(SCCO)C(=O)N1c1ccc2ccccc2c1 | 3.5 µM | –
13 | COc1ccc(-c2ccc(N3C(=O)C(SCCO)=C(SCCO)C3=O)cc2)cc1 | 3 µM | –
14 | Cc1ccccc1-c1ccc(N2C(=O)C(SCCO)=C(SCCO)C2=O)cc1C | 10 µM | fold change (FC) [2]: 2; fold change (FC) [3]: 2
15 | O=C1C(SCCO)=C(SCCO)C(=O)N1c1ccc(Oc2ccccc2)cc1 | > 100 µM | fold change (FC) [2]: 2; fold change (FC) [3]: 2
16 | COc1cccc(N2C(=O)C(SCCO)=C(SCCO)C2=O)c1 | 9 µM | –
17 | O=C1C(SCCO)=C(SCCO)C(=O)N1c1ccc(OC(F)(F)F)cc1 | 4 µM | –
18 | O=C1C(SCCO)=C(SCCO)C(=O)N1c1ccc(F)cc1 | 9 µM | –
19 | CN(C)c1ccc(N2C(=O)C(SCCO)=C(SCCO)C2=O)cc1 | 9 µM | –
20 | O=C1C(SCCO)=C(SCCO)C(=O)N1c1ccc(-c2ccc([N+](=O)[O-])cc2)cc1 | 4 µM | fold change (FC) [5]: 17; fold change (FC) [2]: 2; fold change (FC) [3]: 2
21 | O=C1C(SCCO)=C(SCCO)C(=O)N1CCc1cccc(Cl)c1 | 1 µM | –
22 | Cc1cccc(N2C(=O)C(SCCO)=C(SCCO)C2=O)c1 | 7 µM | –
23 | O=C1C(SCCO)=C(SCCO)C(=O)N1c1ccccc1I | 9 µM | –
24 | CCCCOc1ccc(N2C(=O)C(SCCO)=C(SCCO)C2=O)cc1 | 5 µM | –
25 | O=C1C(SCCO)=C(SCCO)C(=O)N1c1ccc(-c2ccccc2)cc1 | 0.7 µM | Activity [6]: Active; Activity [7]: Active; Activity (Hep 3B2 [8]): inactive; Activity (Hep 3B2 [9]): inactive; Activity (Hep 3B2 [10]): inactive; Activity (Hep 3B2 [11]): inactive; Activity (Hep 3B2 [12]): inactive; Activity (Hep 3B2 [13]): inactive; Activity [4]: Active; Activity [14]: Toxic
26 | O=C1C(SCCO)=C(SCCO)C(=O)N1CCc1ccccc1 | 2 µM | fold change (FC) [5]: 15.3; fold change (FC) [2]: 2; fold change (FC) [3]: 2
27 | O=C1C(SCCO)=C(SCCO)C(=O)N1c1ccc(O)cc1 | > 100 µM | –
28 | O=C1C(SCCO)=C(SCCO)C(=O)N1c1cccc2ccccc12 | 4 µM | –
29 | O=C1C(SCCO)=C(SCCO)C(=O)N1c1ccccc1 | 70 µM | fold change (FC) [2]: 2; fold change (FC) [3]: 2
30 | O=C1C(SCCO)=C(SCCO)C(=O)N1c1ccc2cc3ccccc3cc2c1 | 1.8 µM | –
